This is an account of results in ChEMBL document CHEMBL3414503, “Distinct novel quinazolinone exhibits selective inhibition in MGC-803 cancer cells by dictating mutant p53 function” (Eur J Med Chem, 2015).

In one assay the test system is HepG2. Put plainly: Cytotoxicity against human HepG2 cells assessed as cell viability after 48 hrs by MTT assay. The assay is classed as functional, cell-based. The note with it: HepG2, 48 h. The procedure, abridged: (§1)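 Cells were trypsinized, seeded in 96-well plates at 2 × 10³ cells/well and grown for 24 h. Medium was then replaced with compound solutions (in DMSO, range from 0.1) for 48 h, and viability was read by MTT. Cancer lines were grown in RPMI 1640 + 10% FCS. IC50 from 3 independent experiments, each in triplicate.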
(Tetrazolium dyes change colour on reduction, which living cells bring about.)

The test system of the next assay is NCI-H460. Put plainly: Cytotoxicity against human NCI-H460 cells assessed as cell viability after 48 hrs by MTT assay. Format: functional, cell-based. The note with it: NCI-H460, 48 h. The procedure, abridged:
as §1

Assay [1] concerns MGC-803. Put plainly: Cytotoxicity against human MGC803 cells assessed as cell viability after 48 hrs by MTT assay. Format: functional, cell-based. Particulars: MGC-803, 48 h. The procedure, abridged: as §1
A further assay relates to A-375. In words: Cytotoxicity against human A375 cells assessed as cell viability after 48 hrs by MTT assay. Format: functional, cell-based. Particulars: A-375, 48 h. The procedure, abridged:
as §1

The subject of assay [2] is MGC-803. In words: Cell cycle arrest in human MGC803 cells assessed as accumulation at sub G1 phase at 1 uM after 48 hrs by propidium iodide staining-based FACS analysis relative to control. Format: functional. (In general: A flow cytometer gives signals particle by particle.)
For assay [3], the system named is MGC-803. Put plainly: Cell cycle arrest in human MGC803 cells assessed as accumulation at G0/G1 phase at 1 uM after 48 hrs by propidium iodide staining-based FACS analysis relative to control. Format: functional.
Assay [4] concerns MGC-803. Put plainly: Cell cycle arrest in human MGC803 cells assessed as accumulation at S phase at 1 uM after 48 hrs by propidium iodide staining-based FACS analysis relative to control. Format: functional.
Assay [5] has as its system MGC-803. Put plainly: Cell cycle arrest in human MGC803 cells assessed as accumulation at G2/M phase at 1 uM after 48 hrs by propidium iodide staining-based FACS analysis relative to control. Format: functional.
Assay [6] deals with MGC-803. Put plainly: Cell cycle arrest in human MGC803 cells assessed as accumulation at sub G1 phase at 10 uM after 48 hrs by propidium iodide staining-based FACS analysis relative to control. Format: functional.
Assay [7] deals with MGC-803. Put plainly: Cell cycle arrest in human MGC803 cells assessed as accumulation at G0/G1 phase at 10 uM after 48 hrs by propidium iodide staining-based FACS analysis relative to control. Format: functional.
In assay [8] the test system is MGC-803. In words: Cell cycle arrest in human MGC803 cells assessed as accumulation at S phase at 10 uM after 48 hrs by propidium iodide staining-based FACS analysis relative to control. Format: functional.
Assay [9] relates to MGC-803. In words: Cell cycle arrest in human MGC803 cells assessed as accumulation at G2/M phase at 10 uM after 48 hrs by propidium iodide staining-based FACS analysis relative to control. The assay is classed as functional.

Broadly, the IC50 is the concentration at which inhibition is half-maximal. Regarding `CN(C)CCn1c(/C=C/c2ccc3c(c2)OCO3)nc2ccccc2c1=O`, the IC50 in the assay on HepG2, with NCI-H460, in the assay on MGC-803 [1] and with A-375 was greater than 20 µM each time.
For `CN(C)CCCn1c(/C=C/c2cccc([N+](=O)[O-])c2)nc2cc(Cl)ccc2c1=O`, the IC50 was 6.13 µM in the assay with HepG2, 5.83 µM with NCI-H460, 4.14 µM in the assay with MGC-803 [1] and 14 µM in the assay with A-375.
On the same counts, the results for `CN(C)CCCn1c(/C=C/c2ccc(F)cc2)nc2cc(Cl)ccc2c1=O` are greater than 20 µM, greater than 20 µM, greater than 20 µM and greater than 20 µM.
`CCCCn1c(/C=C/c2ccc([N+](=O)[O-])cc2)nc2ccccc2c1=O`: the IC50 with HepG2, in the assay on NCI-H460, in the assay with MGC-803 [1] and in the assay with A-375 was greater than 20 µM in each case.
`CN(C)CCn1c(/C=C/c2cccc([N+](=O)[O-])c2)nc2ccccc2c1=O`: the IC50 in the assay with HepG2, in the assay on NCI-H460, with MGC-803 [1] and with A-375 was greater than 20 µM each time.
As for `CN(C)CCCn1c(/C=C/c2ccc(F)cc2)nc2ccccc2c1=O`, the IC50 with HepG2, with NCI-H460, in the assay with MGC-803 [1] and in the assay with A-375 was greater than 20 µM each time.
Turning to `CN(C)CCCn1c(/C=C/c2ccccc2Br)nc2ccccc2c1=O`, the IC50 was 5.06 µM with HepG2, 6.54 µM in the assay on NCI-H460, 14.6 µM in the assay on MGC-803 [1] and 8.41 µM in the assay with A-375.
In the same order, the values of `CN(C)CCCn1c(/C=C/c2ccc(Cl)cc2Cl)nc2cc(Cl)ccc2c1=O` are 8.58 µM, 13.3 µM, 5.75 µM and 12.9 µM.
Consider `COc1ccc(/C=C/c2nc3ccccc3c(=O)n2CCN(C)C)cc1OC`, for which the half-maximal inhibitory concentration (IC50) in the assay on HepG2, in the assay with NCI-H460, with MGC-803 [1] and in the assay on A-375 was greater than 20 µM each time.
Turning to `COc1ccc(/C=C/c2nc3cc(Cl)ccc3c(=O)n2CCCN(C)C)cc1OC`, the IC50 in the assay on HepG2, with NCI-H460, with MGC-803 [1] and in the assay with A-375 was greater than 20 µM each time.
As for `CCCCn1c(/C=C/c2cccc([N+](=O)[O-])c2)nc2ccccc2c1=O`, the IC50 in the assay with HepG2, with NCI-H460, with MGC-803 [1] and in the assay on A-375 was greater than 20 µM throughout.
As to `COc1cc2nc(/C=C/c3ccc4c(c3)OCO4)n(CCCN(C)C)c(=O)c2cc1OC`, the IC50 in the assay on A-375 is greater than 20 µM.
As to `CN(C)CCCn1c(/C=C/c2ccc([N+](=O)[O-])cc2)nc2cc(Cl)ccc2c1=O`, the IC50 is 7.41 µM in the assay on HepG2, 5.55 µM in the assay with NCI-H460, 8.28 µM in the assay on MGC-803 [1] and 10.3 µM in the assay on A-375.
As to `CN(C)CCCn1c(/C=C/c2ccc(Cl)cc2Cl)nc2ccccc2c1=O`, the IC50 turned out to be 4.2 µM in the assay with HepG2, 5.86 µM in the assay with NCI-H460, 3.89 µM with MGC-803 [1] and 7.15 µM in the assay with A-375. Further, the Activity with MGC-803 [2] is 5.09%; in the assay on MGC-803 [3], 54.16%; with MGC-803 [4], 29.35%; in the assay on MGC-803 [5], 11.4%; with MGC-803 [6] it was 31.98%; with MGC-803 [7] it was 34.55%. In addition, the Activity in the assay with MGC-803 [8] is listed as 20.64%; with MGC-803 [9] it was 12.83%.
With `CCCCn1c(/C=C/c2ccc(Cl)cc2Cl)nc2ccccc2c1=O`, the IC50 in the assay with HepG2, in the assay on NCI-H460, in the assay with MGC-803 [1] and with A-375 was greater than 20 µM in each case.
In the case of `CN(C)CCn1c(/C=C/c2cccc(O)c2)nc2ccccc2c1=O`, the IC50 in the assay with HepG2, in the assay on NCI-H460, with MGC-803 [1] and with A-375 was greater than 20 µM each time.
Take `CN(C)CCCn1c(/C=C/c2cccc(O)c2)nc2ccccc2c1=O`: the IC50 with HepG2 is 6.1 µM; with NCI-H460 it was greater than 20 µM; with MGC-803 [1], greater than 20 µM; in the assay with A-375, greater than 20 µM.
As for `COc1cc2nc(/C=C/c3ccc([N+](=O)[O-])cc3)n(CCCN(C)C)c(=O)c2cc1OC`, the IC50 with A-375 was greater than 20 µM.
As for `CCCCn1c(/C=C/c2ccc(F)cc2)nc2ccccc2c1=O`, the IC50 in the assay with HepG2, in the assay with NCI-H460, in the assay on MGC-803 [1] and in the assay with A-375 was greater than 20 µM throughout.
`COc1cc2nc(/C=C/c3ccccc3Br)n(CCCN(C)C)c(=O)c2cc1OC`: the IC50 in the assay on A-375 is greater than 20 µM.
Take `COc1cc2nc(/C=C/c3ccc(Cl)cc3Cl)n(CCCN(C)C)c(=O)c2cc1OC`: the IC50 in the assay with HepG2 was 6.45 µM; in the assay on NCI-H460, 6.37 µM; in the assay on MGC-803 [1] it was 5.92 µM; with A-375, 12.7 µM.
As to `COc1cc2nc(/C=C/c3cccc([N+](=O)[O-])c3)n(CCCN(C)C)c(=O)c2cc1OC`, in the assay with A-375, the IC50 is greater than 20 µM.
As to `CN(C)CCCn1c(/C=C/c2ccc(Cl)cc2)nc2ccccc2c1=O`, the IC50 with HepG2, in the assay on NCI-H460, in the assay on MGC-803 [1] and in the assay with A-375 was greater than 20 µM in each case.
On to `CCCCn1c(/C=C/c2ccc3c(c2)OCO3)nc2ccccc2c1=O`, for which the IC50 in the assay on HepG2, in the assay on NCI-H460, with MGC-803 [1] and in the assay on A-375 was greater than 20 µM throughout.
As for `CN(C)CCn1c(/C=C/c2ccc(Cl)cc2Cl)nc2ccccc2c1=O`, the IC50 in the assay on HepG2, with NCI-H460, in the assay on MGC-803 [1] and with A-375 was greater than 20 µM each time.
With `CN(C)CCn1c(/C=C/c2ccccc2Br)nc2ccccc2c1=O`, the IC50 in the assay on HepG2, in the assay with NCI-H460, with MGC-803 [1] and in the assay on A-375 was greater than 20 µM throughout.
With `COc1cc2nc(/C=C/c3cccc(O)c3)n(CCCN(C)C)c(=O)c2cc1OC`, the IC50 in the assay on A-375 was greater than 20 µM.
For the compound `CN(C)CCCn1c(/C=C/c2ccc3c(c2)OCO3)nc2cc(Cl)ccc2c1=O`, the IC50 with HepG2, in the assay on NCI-H460, in the assay with MGC-803 [1] and in the assay with A-375 was greater than 20 µM in each case.
On to `CCCCn1c(/C=C/c2ccccc2Br)nc2ccccc2c1=O`, for which the IC50 with HepG2, with NCI-H460, in the assay with MGC-803 [1] and with A-375 was greater than 20 µM each time.
Consider `CN(C)CCn1c(/C=C/c2ccc([N+](=O)[O-])cc2)nc2ccccc2c1=O`, for which the IC50 with HepG2, in the assay on NCI-H460, with MGC-803 [1] and with A-375 was greater than 20 µM throughout.
`CN(C)CCn1c(/C=C/c2ccc(Cl)cc2)nc2ccccc2c1=O`: the IC50 in the assay with HepG2, in the assay with NCI-H460, with MGC-803 [1] and in the assay with A-375 was greater than 20 µM throughout.
In the case of `CCCCn1c(/C=C/c2ccc(OC)c(OC)c2)nc2ccccc2c1=O`, the IC50 with HepG2, with NCI-H460, in the assay with MGC-803 [1] and with A-375 was greater than 20 µM throughout.
For `CCCCn1c(/C=C/c2cccc(O)c2)nc2ccccc2c1=O`, the IC50 with HepG2, in the assay on NCI-H460, in the assay on MGC-803 [1] and with A-375 was greater than 20 µM in each case.
In the case of `CN(C)CCCn1c(/C=C/c2ccccc2Br)nc2cc(Cl)ccc2c1=O`, the IC50 with HepG2 was determined as 8.1 µM; with NCI-H460 it was 7.49 µM; in the assay on MGC-803 [1] it was 12.6 µM; in the assay on A-375, 13.1 µM.
On the same counts, the results for `CN(C)CCCn1c(/C=C/c2cccc(O)c2)nc2cc(Cl)ccc2c1=O` are greater than 20 µM, 10.5 µM, greater than 20 µM and greater than 20 µM.
On the same counts, the results for `CCCCn1c(/C=C/c2ccc(Cl)cc2)nc2ccccc2c1=O` are greater than 20 µM, greater than 20 µM, greater than 20 µM and greater than 20 µM.
`COc1ccc(/C=C/c2nc3cc(OC)c(OC)cc3c(=O)n2CCCN(C)C)cc1OC`: the IC50 in the assay with A-375 was greater than 20 µM.
`CN(C)CCCn1c(/C=C/c2ccc(Cl)cc2)nc2cc(Cl)ccc2c1=O`: the IC50 worked out at 6.43 µM with HepG2, 7.72 µM with NCI-H460, 6.88 µM in the assay on MGC-803 [1] and 14.1 µM in the assay with A-375.
For the compound `CN(C)CCn1c(/C=C/c2ccc(F)cc2)nc2ccccc2c1=O`, the IC50 with HepG2, with NCI-H460, with MGC-803 [1] and in the assay with A-375 was greater than 20 µM in each case.
